Source: paper PMC6664420 (Drug Design, Development and Therapy, 2019)

Legend:
[1] = rats; ref Investigator's brochure, unpublished data; cited from earlier work
Gram-negative pathogens = conditions: ref Investigator's brochure, unpublished data; cited from earlier work
[2] = no method or reference given; cited from earlier work
[3] = Safety and tolerability after a single oral dose in healthy volunteers; type: in vivo, human
Summary of the method: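 Single-dose, double-blind, placebo-controlled (8:2 active:placebo) escalation in healthy men; tolerability through 48 h post-dose decided escalation. Monitoring covered AEs, physical exam, vital signs, 12-lead ECG, clinical laboratory tests, protein electrophoresis, and continuous pulse oximetry for 4 h post-dose. QTcmax and ΔQTcmax per dose group were compared with placebo by ANOVA and Dunnett's test, P<0.05.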

[4] = Pharmacokinetics after a single oral dose in healthy volunteers; type: in vivo, human
Summary of the method: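 Healthy men aged 20–50 y received a double-blind single oral dose of test compound mesylate (40–1280 mg) fasted; at 640 mg, dosing was repeated fed in period 2. Plasma was sampled from predose to 48 h, and urine was collected over 0–6, 6–12, 12–24 and 24–48 h. Analysis was UPLC-MS/MS, positive mode. Non-compartmental: linear-up/log-down AUC0-t. Dose proportionality used 95% CI of log-log slope. Food effect used a mixed-model GMR with 90% CI.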

[5] = cited from earlier work
[6] = mice model; no method or reference given; cited from earlier work
Streptococcus pneumonia = conditions: ref Investigator's brochure, unpublished data; cited from earlier work
hERG current = conditions: preclinical study; ref Investigator's brochure, unpublished data; cited from earlier work
[7] = all groups, total includes 1 placebo case per Table 2

CC(C)(C)[C@H](NC(=O)[C@H](CC1CCCC1)CN(O)C=O)C(=O)N1CCC(NCc2cc(F)c(F)cc2F)CC1 [IDP-73152]
distribution coefficient of the liver [1]: approximately 6.0
distribution coefficient of the lung [1]: ~3.5
MIC against Gram-negative pathogens (Gram-negative pathogens): unfavorable MIC value
bound to plasma protein [2]: 95.4%
Incidence of drug-related AE: Diarrhoea ([3]; 160 mg, N=8): 1
Incidence of drug-related AE: Nausea ([3]; 160 mg, N=8): 1
Incidence of drug-related AE: Abdominal pain ([3]; 320 mg, N=8): 1
Incidence of drug-related AE: Epigastric discomfort ([3]; 320 mg, N=8): 1
Incidence of drug-related AE: Abdominal discomfort ([3]; 640 mg, fasted state, N=8): 1
Incidence of drug-related AE: Headache ([3]; 1280 mg, N=8): 1
Incidence of drug-related AE: Nausea ([3]; 1280 mg, N=8): 4
severity of AEs ([3]; all dose groups): mild severity and not serious
drug-related headache, total [3, 7]: 2 cases
drug-related nausea, total [3, 7]: 6 cases
tolerability ([3]; single oral dose of up to 1280 mg): well tolerated
effect of food on terminal half-life ([4]; 640 mg, fed vs fasted, P=0.779): not affected by food intake
GMR (with 90% CI) of AUC0-t, fed vs fasted ([4]; 640 mg, high-fat meal): 0.862 (0.811–0.917)
GMR (with 90% CI) of Cmax, fed vs fasted ([4]; 640 mg, high-fat meal): 0.638 (0.563–0.723)
decrease of Cmax by food ([4]; 640 mg, high-fat meal, fed vs fasted): 36.2%
decrease of Cmax by food ([4]; 640 mg, high-fat meal, fed vs fasted, listed as IDP-73152 mesylate): 36%
dose proportionality of AUC0-t ([4]; all dose ranges (40–1280 mg)): more than dose-proportional
dose proportionality of AUC0-t ([4]; range of 40–320 mg): dose-proportional
plasma level relative to MIC ([4]; single dose of 1280 mg, 12 hrs post-dose): above MIC level
in vitro antimicrobial activity, minimal inhibitory concentration (MIC) [5]: comparable to that of linezolid and vancomycin
mean tmax [6]: 30 min
terminal half-life [6]: 63 min
volume of distribution [6]: 1.71 L/kg
PK/PD dependence of the antibiotic effect (Streptococcus pneumonia): AUC-dependent
inhibition of the hERG current (hERG current): concentration-dependent inhibition
